The source of these data is ChEMBL document CHEMBL5030509, “A Crowding Barrier to Protein Inhibition in Colloidal Aggregates” (J Med Chem, 2021).

By inhibition is commonly meant how much of the control response was suppressed.

Experiment [1] relates to Bacteria. Nature of the experiment: Inhibition of bacterial AmpC beta-lactamase assessed as time reach to 90% inhibition in absence of preloaded MDH. Summed up: (§1)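 AmpC activity with 70 μM CENTA, read at 405 nm for 150 s, in 50 mM KPi pH 7 at room temperature. For preloading, the aggregator was incubated 5 min with MDH before AmpC was added and incubated for varying times. % activity is relative to an aggregator-free rate control. T90 is the time to 10% activity.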

Experiment [2] concerns Bacteria. The experiment can be described thus: Inhibition of bacterial AmpC beta-lactamase preincubated for 30 sec in presence of preloaded MDH relative to control. The conditions noted are these: concentration not given here. Summed up:
as §1

Experiment [3] deals with Bacteria. Nature of the experiment: Inhibition of bacterial AmpC beta-lactamase preincubated for 30 sec in absence of preloaded MDH relative to control. The conditions noted are these: concentration not given here. The procedure, abridged:
as §1

Experiment [4] has as its system Bacteria. The experiment can be described thus: Inhibition of bacterial AmpC beta-lactamase at 5 uM preincubated for 1 min followed by CENTA chromogenic substrate addition by spectrophotometric method relative to control. Summed up: (§2)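 AmpC β-lactamase mixed with colloidal aggregator in 50 mM KPi pH 7 at room temperature, mixed by pipetting, incubated 30 s–15 min. Then 70 μM CENTA added and absorbance followed at 405 nm for 150 s. % activity is the initial rate relative to an aggregator-free control. T90 is the incubation time to reach 10% activity.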

Experiment [5] deals with Bacteria. Nature of the experiment: Inhibition of bacterial AmpC beta-lactamase at 10 uM using 2 nM of enzyme preincubated for 30 sec followed by CENTA chromogenic substrate addition by spectrophotometric assay relative to control. Summed up: as §2
For experiment [6], the system named is Bacteria. The experiment can be described thus: Inhibition of bacterial AmpC beta-lactamase at 10 uM using 2 nM of enzyme preincubated for 5 mins followed by CENTA chromogenic substrate addition by spectrophotometric assay relative to control. Summed up: as §2
Experiment [7] addresses T1, Malate dehydrogenase, mitochondrial (Homo sapiens) (UniProt P40926).
T1 sequence (whole entry): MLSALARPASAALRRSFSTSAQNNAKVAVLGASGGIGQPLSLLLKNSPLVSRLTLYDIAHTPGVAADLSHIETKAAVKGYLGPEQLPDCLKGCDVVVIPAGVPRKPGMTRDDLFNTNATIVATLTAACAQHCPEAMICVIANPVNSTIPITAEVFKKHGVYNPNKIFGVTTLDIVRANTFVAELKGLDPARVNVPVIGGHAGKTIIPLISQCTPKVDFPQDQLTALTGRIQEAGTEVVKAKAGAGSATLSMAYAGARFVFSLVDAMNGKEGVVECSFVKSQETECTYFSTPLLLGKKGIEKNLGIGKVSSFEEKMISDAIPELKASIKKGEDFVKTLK
The experiment can be described thus: Inhibition of malate dehydrogenase (unknown origin) assessed as time to reach 90% inhibition pretreated with 50 mM KPi for 15 mins followed by nicotinamide adenine dinucleotide addition measured every 150 sec by spectrophotometric method. The conditions noted are these: dose 5.0 mM, in the assay text read “5 mM KPi” for “50 mM KPi”. The procedure, abridged: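 Porcine heart MDH mixed with colloidal aggregator in 50 mM KPi pH 7 at room temperature, incubated 30 s–15 min. Reaction started with 200 μM NADH and 200 μM oxaloacetic acid, followed at 340 nm for 150 s. Initial rate relative to an aggregator-free control gives % activity. T90 is the incubation time to 10% activity.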

The target in experiment [8] is T1, Malate dehydrogenase, mitochondrial (Homo sapiens). The experiment can be described thus: Inhibition of preloaded MDH (unknown origin) preincubated for 30 sec in absence of preloaded AmpC. Summed up: (§3)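 Porcine heart MDH assay: 200 μM nicotinamide adenine dinucleotide plus 200 μM oxaloacetate, read at 340 nm for 150 s, in 50 mM KPi pH 7 at room temperature. For preloading, the aggregator was first incubated 5 min with AmpC, then MDH was added and incubated for varying times. % activity is relative to an aggregator-free control.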

The target is the same in experiment [9]. The experiment can be described thus: Inhibition of preloaded MDH (unknown origin) preincubated for 30 sec in presence of preloaded AmpC. Summed up:
as §3

Experiment [10] concerns Bacteria. The experiment can be described thus: Inhibition of bacterial AmpC beta-lactamase assessed as time reach to 90% inhibition in presence of preloaded MDH. The procedure, abridged: as §1
Experiment [11] relates to Bacteria. The experiment can be described thus: Inhibition of bacterial AmpC beta-lactamase at 10 uM using 10 nM of enzyme preincubated for 30 sec followed by CENTA chromogenic substrate addition by spectrophotometric assay relative to control. Summed up: as §2
For another experiment, the system named is Escherichia coli. The experiment can be described thus: Inhibition of Escherichia coli beta galactosidase using ortho-nitrophenyl-beta-galactoside as substrate. Summed up: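 E. coli β-galactosidase (overproducer) mixed with colloidal aggregator in 50 mM KPi pH 7, incubated 30 s–15 min at room temperature; reaction started with 300 μM ortho-nitrophenyl-β-galactoside and followed at 320 nm for 150 s. Initial rate divided by that of an aggregator-free control gives % activity.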

Experiment [12] concerns Bacteria. Nature of the experiment: Inhibition of bacterial AmpC beta-lactamase at 5 uM preincubated for 2 mins followed by CENTA chromogenic substrate addition by spectrophotometric method relative to control. The procedure, abridged:
as §2

The test system of experiment [13] is Bacteria. Nature of the experiment: Inhibition of bacterial AmpC beta-lactamase at 10 uM of 10 nM of enzyme preincubated for 5 min followed by CENTA chromogenic substrate addition by spectrophotometric assay relative to control. Also noted: scale not given: the % may be the effect or the level left. Summed up:
as §2

Experiment [14] concerns Bacteria. The experiment can be described thus: Inhibition of bacterial AmpC beta-lactamase at 5 uM preincubated for 5 min followed by CENTA chromogenic substrate addition by spectrophotometric method relative to control. Summed up:
as §2

Activity calls are given as the source filed them. The rule behind the calls is not given here. A value given as a limit tells only on which side of the number the result lay.

Turning to `CNC(=O)c1cc(Oc2ccc(NC(=O)Nc3ccc(Cl)c(C(F)(F)F)c3)cc2)ccn1`, the figures for the TIME (in the experiment with Bacteria [1]; in experiment [7]; in the experiment with Bacteria [10]) were 0.0167 h, greater than 0.25 h and 0.0833 h, respectively. Further, the inhibition stood at 45% with Bacteria [2]; 80% in the experiment on Bacteria [3]; 40% with Bacteria [4]; 67% with Bacteria [5]; 100% with Bacteria [6]; 40% in the experiment on Bacteria [11]. The values for the inhibition with Bacteria [12] and in the experiment on Bacteria [14] were 80% and 100%, respectively. Further, the inhibition result (in experiment [8]; in experiment [9]; in the experiment with Escherichia coli) was “Active” throughout. This molecule also came in with an Activity in the experiment with Bacteria [13] of 20%.
